# Only some compounds are listed: those with a hit (about 1.9% of all), similar ones and a draw of the others.
# CXCR6 block – CXCR6 receptor inhibitors, primary screen, cell-based, beta-arrestin, luminescence, CHO-K1 PathHunter, 1536-well; AID 602244, 2012; C-X-C chemokine receptor type 6 (Homo sapiens), O00574; 360,000 compounds, 0.36% hits; inhibition, % at 20 µM; in the data active = inhibition above about 34%, passing the limit was not always enough;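 also: antagonist mode with CXCL16 agonist at 10 nM final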
# Target sequence (O00574 whole entry, looked up): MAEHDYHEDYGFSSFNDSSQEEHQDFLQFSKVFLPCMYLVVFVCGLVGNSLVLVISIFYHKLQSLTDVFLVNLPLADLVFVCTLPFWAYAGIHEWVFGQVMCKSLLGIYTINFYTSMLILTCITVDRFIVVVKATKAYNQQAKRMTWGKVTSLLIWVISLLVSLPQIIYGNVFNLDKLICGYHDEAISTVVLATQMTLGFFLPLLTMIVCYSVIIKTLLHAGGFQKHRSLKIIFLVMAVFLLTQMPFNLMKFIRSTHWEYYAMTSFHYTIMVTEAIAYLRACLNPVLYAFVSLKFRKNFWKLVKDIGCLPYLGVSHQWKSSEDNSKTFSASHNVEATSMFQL
# H9c2 TAG inh – inhibitors of triacylglycerol accumulation, primary screen, cell-based, uHTS, fluorescence, H9c2 | inhibition, % at 12.5 µM | AID 651582, 2012 | H9c2 cells, Nile Red lipid (TAG) fluorescence; cells loaded with 200 µM oleic acid | 230,000 compounds, 0.66% hits;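 active = pattern-corrected inhibition of lipid staining of at least 50% with the nuclear-stain viability signal not falling by more than 50%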
# APJ antagonist – antagonists of human apelin receptor APJ, primary screen, CHO-K1 cells, beta-arrestin complementation, luminescence; P35414; inhibition, % at 20 µM; 330,000 compounds, 0.32% hits; AID 2521, 2010;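 active = inhibition above about 40% at 20 µM, limit read from the data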;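 also: cells challenged with 10 nM apelin-13 agonist together with compound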
# APJ ag – agonists of human apelin receptor APJ, primary screen, CHO-K1 cells, PathHunter beta-arrestin, luminescence. P35414. 330,000 compounds, 0.11% hits. 0% DMSO wells, 100% apelin. activation, % at 20 µM. AID 2520, 2010;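 active = activation more than six SD over the plate average, tested at 20 µM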
#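 Assay system: CHO-K1 APJ beta-arrestin complementation cell line / Compound: single test compound dose, 20 µM final, 1% DMSO / Times: overnight seeding, 90 min compound at 25 °C, 1 h detection / Technique: beta-gal luminescence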
# CCR6 antagonist – CCR6 receptor antagonists, primary screen, cell-based, CHO-K1, luminescence, beta-arrestin, uHTS | inhibition, % at 20 µM | 340,000 compounds, 0.49% hits | CHO-K1 CCR6 PathHunter beta-arrestin, CCL20-stimulated | C-C chemokine receptor type 6 (Homo sapiens), P51684;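 active = compounds whose inhibition of the agonist-driven luminescence signal at 20 µM reaches about 50%, limit read from the data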;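 also: cells stimulated with CCL20 at 14 nM final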
# EBI2 antag – EBI2 receptor antagonists, beta-arrestin recruitment, primary screen, cell-based, luminescence, 7a,25-OHC stimulation, uHTS; G-protein coupled receptor 183 (Homo sapiens), P32249; inhibition, % at 5 µM; 360,000 compounds, 0.81% hits; 7a,25-OHC stimulated; in the data active = inhibition above about 38%;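 also: enzyme fragment complementation signal reports receptor beta-arrestin coupling in cells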
# EBI2 conf – EBI2 antagonist hit retest, beta-arrestin, confirmation, cell-based, single concentration, luminescence, 7a,25-OHC stimulation; 7a,25-OHC antagonism; shares compounds with EBI2 antag; 2,400 compounds, 29% hits; inhibition, % at 5 µM;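 active = inhibition of at least 50%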
# EBI2 agonist – EBI2 agonist activity of antagonist hits, confirmation, counter-screen for EBI2 antagonist project, cell-based, single concentration, agonist mode, luminescence. shares compounds with EBI2 antag. EBI2-expressing cells, 60 min; 0% vehicle, 100% 7α,25-dihydroxycholesterol control. activation, % at 5 µM. 2,400 tested, under 10 active. AID 652000, 2013;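 active = activation of at least 50%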
# bGal counter – E. coli beta-galactosidase enzyme inhibition, confirmation, counter-screen for EBI2 antagonist project, biochemical, luminescence, single concentration; inhibition, % at 5 µM; purified beta-galactosidase, luminescent Galacton Star, 15 min; AID 652176, 2013; 2,400 compounds, 1% hits; shares compounds with EBI2 antag;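 active = replicate-average signal at least 3 plate SD below neutral wells, shown as high inhibition, flagging enzyme-inhibiting false positives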;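 also: higher means stronger loss of beta-gal luminescence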
# A number is an active result; - = inactive; . = no result shown.
SMILES,CXCR6 block,H9c2 TAG inh,APJ antagonist,APJ ag,CCR6 antagonist,EBI2 antag,EBI2 conf,EBI2 agonist,bGal counter
CCOc1ccc(NC(=O)CN2CCN(C3c4ccccc4-c4ccccc43)CC2)cc1,-,.,-,-,-,67.5,-,-,-
N#C/C(=C\c1ccc(Cl)c([N+](=O)[O-])c1)c1ccccn1,-,-,-,-,-,53,58,-,-
COc1cccc(-c2cc3nc(-c4ccccc4)cc(N4CCCC(O)C4)n3n2)c1 (centres undefined),-,.,-,-,-,46.5,-,-,-
Cc1ccc(SCCNC(=O)CN(c2ccc3c(c2)OCO3)S(C)(=O)=O)cc1,-,-,-,-,-,70.6,57.9,-,-
S=c1[nH]nc(-c2cc(-c3ccccc3)n[nH]2)n1/N=C/c1ccccc1,-,-,-,-,-,51.1,-,-,-
CC(=O)N1CCOc2ccc(S(=O)(=O)N3CCC(C(=O)NCc4ccc(F)cc4)CC3)cc21,-,.,-,-,-,68.7,56.4,-,-
Cc1sc2ncnc(N3CCC(C(=O)NNC(=O)COc4ccc(Br)cc4)CC3)c2c1C,-,-,-,-,-,57,-,-,-
COCCNC(=O)Cn1c(=O)n(CCCC(=O)NCc2ccc3c(c2)OCO3)c(=O)c2sccc21,-,.,-,-,-,-,.,.,.
COc1ccc(OCCCC(=O)Nc2nccs2)cc1,-,-,-,-,-,-,.,.,.
Cc1nn(CC(=O)NCc2ccc(OC(C)C)cc2)c(=O)c2cc(-c3ccccc3)nn12,-,.,-,-,-,-,.,.,.
O=C(NCc1ccc(F)cc1)C1CCCN(S(=O)(=O)c2ccc(Br)s2)C1 (centres undefined),-,.,-,-,-,-,.,.,.
Cc1nnc(NC(=O)CSc2nnnn2Cc2ccccc2)s1,-,-,-,-,-,-,.,.,.
COc1ccc(C(c2nnnn2Cc2ccccc2)N2CCN(C/C=C/c3ccccc3)CC2)cc1 (centres undefined),-,.,.,.,.,49.6,-,-,-
CN[C@H]1C[C@H]2c3cc(-c4ccccc4)ccc3CCN2C(=O)[C@H]1[C@H](C)O,-,-,.,.,.,-,.,.,.
COc1ccc(N2CCN(C(=O)c3cc(=O)c4cc(C)cc(C)c4o3)CC2)cc1,-,.,-,-,-,79.7,84.3,-,-
CC(C)(CNS(=O)(=O)c1ccc2ccccc2c1)N1CCOCC1,-,-,-,-,-,-,.,.,.
CN(C)C(CNc1ncnc2ccccc12)c1c(F)cccc1Cl (centres undefined),-,.,-,-,-,-,.,.,.
S=c1[nH]nc(-c2cc(-c3ccccc3)n[nH]2)n1/N=C/C(Br)=C/c1ccccc1,-,71.6,-,-,-,52.3,-,-,-
CCOc1ccc2nc(COC(=O)c3cccs3)c(C(C)=O)[n+]([O-])c2c1,-,-,-,-,-,-,.,.,.
CN(CCCS(=O)(=O)[O-])c1ccc(/C=C/c2ccc3ccccc3[n+]2C)cc1,-,.,-,-,-,-,.,.,.
Cc1ccc(-c2nnc(N3CCN(C(=O)COc4ccccc4)CC3)c3ccccc23)cc1,-,.,-,-,-,86.2,53.0,-,-
C(=C\c1ccccc1)/CN1CCN(C(c2ccccc2)c2nnnn2Cc2ccccc2)CC1 (centres undefined),-,.,.,.,.,46.9,-,-,-
Cc1cccc(N2CCN(C(=O)c3ccc4ncsc4c3)CC2)c1C,-,-,.,.,-,74.2,65.0,-,-
O=C1CCN(CCc2ccccc2)CCN1CCSc1ccccc1,-,-,-,-,-,-,.,.,.
Cc1c(-c2cc(Br)ccc2O)nc2cc3c(cc2c1C)OCO3,-,.,-,-,-,-,.,.,.
SMILES,CXCR6 block,H9c2 TAG inh,APJ antagonist,APJ ag,CCR6 antagonist,EBI2 antag,EBI2 conf,EBI2 agonist,bGal counter
COc1cc2c(cc1OC)CN(C(=O)/C=C/c1cccs1)CC2,-,-,-,-,-,-,.,.,.
CC(NC(=O)COC(=O)/C=C/c1ccc(Cl)cc1)c1ccccc1 (centres undefined),-,-,-,-,-,47.8,-,-,-
Cc1[nH]c2ccc(-c3nnc(SCC(=O)c4ccc(F)cc4)o3)cc2c1C,-,.,-,-,-,-,.,.,.
CCCOc1ccc(Oc2nc(-c3ccncc3)nc3ccccc23)cc1,-,-,-,-,-,50,-,-,-
COc1ccccc1N(CC(=O)NCCSc1ccccc1)S(=O)(=O)c1ccccc1,-,-,-,-,-,49.8,-,-,-
FC(F)(F)c1cccc(NC(=S)NNC(=S)Nc2ccc(Cl)cc2)c1,.,.,-,-,.,.,.,.,.
COc1ccccc1N(CC(=O)NCCSc1ccc(Cl)cc1)S(C)(=O)=O,-,-,-,-,-,80.1,62.3,-,-
O=C1S/C(=C\c2ccc(O)c([N+](=O)[O-])c2)C(=O)N1c1ccccc1Cl,-,-,-,-,-,-,.,.,.
CC(=O)N1CCOc2ccc(S(=O)(=O)N3CCC(C(=O)NCc4ccc(C)cc4)CC3)cc21,-,.,-,-,-,94.0,84.5,-,-
Cc1cc(C)c(C)c(C(=O)CSc2nnc(-c3ccc4[nH]c(C)c(C)c4c3)o2)c1C,-,.,-,-,-,52.0,55.9,-,-
Cc1ccc(N2CCN(C(=O)c3cc(-c4ccc(F)cc4)[nH]c3C)CC2C)cc1 (centres undefined),-,.,-,-,-,53.0,-,-,-
CC12CCC(=O)N1C(C(=O)Nc1cccc(S(=O)(=O)N3CCCCCC3)c1)CS2 (centres undefined),-,-,-,-,-,-,.,.,.
Cc1[nH]n(-c2ccccc2)c(=O)c1N=Nc1ccc(C(=O)O)cc1,-,.,-,-,-,-,.,.,.
COc1ccc(-c2cc(C(F)F)n3ncc(C(=O)N4CCc5ccccc54)c3n2)cc1,-,.,-,-,-,-,.,.,.
CN(CC1CCCN(CCc2ccc(F)cc2)C1)C(=O)CCC(N)=O (centres undefined),-,.,-,-,-,-,.,.,.
CCOC(=O)[C@]12CCC=C1N(CCC1=CCCCC1)C(=O)[C@H](CC(=O)N1CCN(C(=O)c3ccco3)CC1)C2,-,.,.,.,.,-,.,.,.
COc1ccccc1NS(=O)(=O)c1ccc(C)c(NS(=O)(=O)c2cc(C(=O)O)cc(C)c2C)c1,-,-,-,-,-,-,.,.,.
